Assay results taken from paper PMC6634314 (Cell chemical biology, 2019).

Assays:
CSNK1G3 = experiment: MIB washout assay; assay type: binding, Human; details: H23 cells, 1 μM 4h, MIB pulldown ratio SM1-71/SM1-71-R
TGFBR2 = experiment: MIB washout assay; assay type: binding, Human; details: H23 cells, 1 μM 4h, MIB pulldown ratio SM1-71/SM1-71-R
MAP3K1 = experiment: MIB washout assay; assay type: binding, Human; details: H23 cells, 1 μM 4h, 0h post-washout, MIB pulldown ratio SM1-71/SM1-71-R
PRKD3 = experiment: MIB washout assay; assay type: binding, Human; details: H23 cells, 1 μM 4h, MIB pulldown ratio SM1-71/SM1-71-R
LYN = experiment: MIB washout assay; assay type: binding, Human; details: H23 cells, 1 μM 4h, MIB pulldown ratio SM1-71/SM1-71-R
AURKA [1] = target: T1, AURKA (Homo sapiens, UniProt O14965); experiment: MIB dose-dependent kinase inhibition assay; assay type: binding; details: read-out: IC50 in the MIB assay, H23 cell lysate, overnight 4°C
T1 sequence (O14965 1-403): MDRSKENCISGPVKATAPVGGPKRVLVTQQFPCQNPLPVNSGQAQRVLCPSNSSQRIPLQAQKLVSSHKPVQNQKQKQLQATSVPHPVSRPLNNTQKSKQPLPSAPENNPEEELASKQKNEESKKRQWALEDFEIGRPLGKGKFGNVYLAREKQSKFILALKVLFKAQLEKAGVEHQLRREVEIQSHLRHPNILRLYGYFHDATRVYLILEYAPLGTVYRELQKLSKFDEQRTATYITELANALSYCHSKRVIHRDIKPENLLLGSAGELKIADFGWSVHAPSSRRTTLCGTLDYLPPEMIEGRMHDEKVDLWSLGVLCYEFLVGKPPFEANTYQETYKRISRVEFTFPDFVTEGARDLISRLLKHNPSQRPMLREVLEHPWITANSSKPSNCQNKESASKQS

MAP2K2 = experiment: MIB washout assay; assay type: binding, Human; details: H23 cells, 1 μM 4h, MIB pulldown ratio SM1-71/SM1-71-R
PIP5K1A = experiment: MIB washout assay; assay type: binding, Human; details: H23 cells, 1 μM 4h, MIB pulldown ratio SM1-71/SM1-71-R
IGF1R = experiment: MIB washout assay; assay type: binding, Human; details: H23 cells, 1 μM 4h, MIB pulldown ratio SM1-71/SM1-71-R
PIK3C3 = experiment: MIB washout assay; assay type: binding, Human; details: H23 cells, 1 μM 4h, MIB pulldown ratio SM1-71/SM1-71-R
AURKA [2] = target: T1, AURKA; experiment: MIB washout assay; assay type: binding
LIMK1 = LIMK1 (Homo sapiens, UniProt P53667); experiment: MIB dose-dependent kinase inhibition assay; assay type: binding; details: read-out: IC50 in the MIB assay, H23 cell lysate, overnight 4°C
Sequence of LIMK1 (P53667 whole entry): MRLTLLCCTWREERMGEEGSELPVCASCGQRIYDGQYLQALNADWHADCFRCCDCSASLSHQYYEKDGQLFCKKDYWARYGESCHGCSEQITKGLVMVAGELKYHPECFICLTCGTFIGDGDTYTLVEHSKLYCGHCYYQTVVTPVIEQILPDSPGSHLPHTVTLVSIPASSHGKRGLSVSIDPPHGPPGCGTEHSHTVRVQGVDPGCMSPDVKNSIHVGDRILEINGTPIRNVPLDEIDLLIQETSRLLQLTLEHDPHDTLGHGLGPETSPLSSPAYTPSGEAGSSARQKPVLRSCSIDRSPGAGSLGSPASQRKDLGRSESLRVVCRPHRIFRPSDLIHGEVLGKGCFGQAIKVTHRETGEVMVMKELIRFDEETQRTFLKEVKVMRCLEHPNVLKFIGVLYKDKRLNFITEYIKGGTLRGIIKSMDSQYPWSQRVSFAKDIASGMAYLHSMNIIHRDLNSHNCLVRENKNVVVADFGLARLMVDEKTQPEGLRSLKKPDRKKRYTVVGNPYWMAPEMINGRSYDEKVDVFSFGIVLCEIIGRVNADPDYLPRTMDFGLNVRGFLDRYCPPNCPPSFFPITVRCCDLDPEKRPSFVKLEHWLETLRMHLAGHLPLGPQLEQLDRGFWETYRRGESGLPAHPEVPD

CSNK1G1 = experiment: MIB washout assay; assay type: binding, Human; details: H23 cells, 1 μM 4h, MIB pulldown ratio SM1-71/SM1-71-R
CSNK2A1 = experiment: MIB washout assay; assay type: binding, Human; details: H23 cells, 1 μM 4h, MIB pulldown ratio SM1-71/SM1-71-R
MAP2K1 = experiment: MIB washout assay; assay type: binding, Human; details: H23 cells, 1 μM 4h, MIB pulldown ratio SM1-71/SM1-71-R
PAK4 = experiment: MIB washout assay; assay type: binding, Human; details: H23 cells, 1 μM 4h, MIB pulldown ratio SM1-71/SM1-71-R
GSK3B = GSK3B (Homo sapiens, UniProt P49841); experiment: mass shift assay; assay type: binding; details: incubated 4 and 24h
Sequence of GSK3B (P49841 whole entry, species assumed): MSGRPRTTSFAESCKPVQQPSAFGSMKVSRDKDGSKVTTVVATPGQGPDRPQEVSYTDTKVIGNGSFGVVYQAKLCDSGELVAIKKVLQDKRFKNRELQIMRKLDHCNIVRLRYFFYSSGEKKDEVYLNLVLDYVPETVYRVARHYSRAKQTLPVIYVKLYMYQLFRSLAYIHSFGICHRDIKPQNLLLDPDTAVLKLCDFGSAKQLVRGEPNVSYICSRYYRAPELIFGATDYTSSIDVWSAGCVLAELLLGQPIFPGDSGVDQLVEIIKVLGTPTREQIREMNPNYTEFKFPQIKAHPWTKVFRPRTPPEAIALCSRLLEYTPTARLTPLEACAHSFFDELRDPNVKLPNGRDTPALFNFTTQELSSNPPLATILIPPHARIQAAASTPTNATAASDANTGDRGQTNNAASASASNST
Method in brief: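 Kinase protein at 0.12 mM in 10 mM HEPES pH 7.5, 500 mM NaCl, incubated with 0.2 mM test compound at 4°C for 4 h and 24 h. Samples were diluted in 0.1% formic acid and desalted on a C3 pre-column. ESI-TOF was run in positive mode at 120 V, and intact mass was obtained by deconvolution to detect the adduct.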

CSNK1D = experiment: MIB washout assay; assay type: binding, Human; details: H23 cells, 1 μM 4h, MIB pulldown ratio SM1-71/SM1-71-R
ACVR1 = experiment: MIB washout assay; assay type: binding, Human
MAP2K1/2 = experiment: MIB dose-dependent kinase inhibition assay; assay type: binding, Human; details: read-out: IC50 in the MIB assay, H23 cell lysate, overnight 4°C
ACVR1B = experiment: MIB washout assay; assay type: binding, Human; details: H23 cells, 1 μM 4h, MIB pulldown ratio SM1-71/SM1-71-R
[3] = H23 cells, 1 μM 4h, 0h post-washout, MIB pulldown ratio SM1-71/SM1-71-R
[4] = H23 cells, 1 μM 4h, 6h post-washout, MIB pulldown ratio SM1-71/SM1-71-R

C=CC(=O)Nc1ccccc1Nc1nc(Nc2ccc(N3CCN(C)CC3)cc2)ncc1Cl [SM1-71]
BI-0h (CSNK1G3; 0h post-washout): 0.77
BI-6h (CSNK1G3; 6h post-washout): 0.75
BI-0h (TGFBR2; 0h post-washout): 0.53
BI-6h (TGFBR2; 6h post-washout): 0.6
BI-0h (MAP3K1): 0.2
BI-0h (PRKD3; 0h post-washout): 0.59
BI-6h (PRKD3; 6h post-washout): 0.72
BI-0h (LYN; 0h post-washout): 1.1
BI-6h (LYN; 6h post-washout): 0.79
IC50 (AURKA [1]): < 10 nM
BI-0h (MAP2K2; 0h post-washout): 0.03
BI-6h (MAP2K2; 6h post-washout): 0.18
BI-0h (PIP5K1A; 0h post-washout): 0.56
BI-6h (PIP5K1A; 6h post-washout): 0.75
BI-0h (IGF1R; 0h post-washout): 0.45
BI-6h (IGF1R; 6h post-washout): 0.64
BI-0h (PIK3C3; 0h post-washout): 0.28
BI-6h (PIK3C3; 6h post-washout): 0.44
BI-0h (AURKA [2]; [3]): 1.16
BI-6h (AURKA [2]; [4]): 2.38
Binding (AURKA [2]; class from BI 0h and 6h): Strongly Reversible (BI0h,6h greater than 1 suggesting a strong preference for reversible mode of inhibition)
IC50 (LIMK1): < 10 nM
BI-0h (CSNK1G1; 0h post-washout): 0.55
BI-6h (CSNK1G1; 6h post-washout): 0.81
BI-0h (CSNK2A1; 0h post-washout): 0.8
BI-6h (CSNK2A1; 6h post-washout): 0.64
BI-0h (MAP2K1; 0h post-washout): 0.05
BI-6h (MAP2K1; 6h post-washout): 0.36
BI-0h (PAK4; 0h post-washout): 0.93
BI-6h (PAK4; 6h post-washout): 0.9
covalent adduct formation (mass shift) (GSK3B): formed covalent adducts
BI-0h (CSNK1D; 0h post-washout): 0.71
BI-6h (CSNK1D; 6h post-washout): 0.78
BI-0h (ACVR1; [3]): 0.81
BI-6h (ACVR1; [4]): 0.3
Binding (ACVR1; class from BI 0h and 6h): Weakly Irreversible
IC50 (MAP2K1/2): < 10 nM
BI-0h (ACVR1B; 0h post-washout): 0.9
BI-6h (ACVR1B; 6h post-washout): 0.92
